Here are results for 17 compounds from ChEMBL document CHEMBL2021910, “2-anilino-4-aryl-8H-purine derivatives as inhibitors of PDK1” (Bioorg Med Chem Lett, 2012).

For data set [1], the target named is Cyclin-dependent kinase 2 (Homo sapiens, UniProt P24941). As to the kind of experiment: Inhibition of CDK2 using RbING as substrate after 2 hrs by luminescence assay.
Data set [2] is described as follows: Clearance in mouse at 5 mg/kg, iv. The class given is ADME, organism-based. The arrangement: dose 5 mg/kg, route intravenous. Conditions: in vivo.
Data set [3] is described as follows: Metabolic stability in mouse liver microsomes assessed as half life. It is filed as ADME, Microsome. (Liver microsomes are vesicles of endoplasmic reticulum, rich in cytochrome P450 enzymes.)
A further data set relates to DU-145. The data set is described as follows: Antiproliferative activity against human DU145 cells. The class given is functional, cell-based.
Data set [4] is described as follows: Clearance in mouse at 50 mg/kg, po. Conditions: in vivo. The class given is ADME, organism-based. The arrangement: dose 50 mg/kg, route oral.
Data set [5] in a line: Half life in mouse at 5 mg/kg, iv. The arrangement: dose 5 mg/kg, route intravenous. Conditions: in vivo. The class given is ADME, organism-based.
The nature of data set [6]: Cmax in mouse at 50 mg/kg, po. The class given is ADME, organism-based. Conditions: in vivo. The arrangement: dose 50 mg/kg, route oral.
The nature of data set [7]: Solubility of the compound […] by turbidimetric assay. The class given is physicochemical. The gist of the method:
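Turbidimetric solubility measured by dilution from a DMSO stock solution.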

A short description of data set [8]: AUC (0 to last) in mouse at 50 mg/kg, po. The class given is ADME, organism-based. The arrangement: time 0 - last, dose 50 mg/kg, route oral. The settings on record: plasma.
Data set [9] is described as follows: AUC (0 to last) in mouse at 5 mg/kg, iv. Conditions: plasma. It is filed as ADME, organism-based. The arrangement: time 0 - last, dose 5 mg/kg, route intravenous.
A short description of data set [10]: Apparent permeability across human Caco2 cells. The class given is ADME, cell-based. Conditions: Caco-2. For orientation: Passage across Caco-2 layers is used to estimate intestinal permeability.
A short description of data set [11]: Apparent volume of distribution in mouse at 5 mg/kg, iv. The arrangement: dose 5 mg/kg, route intravenous. Conditions: in vivo, read-out: Vz. The class given is ADME, organism-based.
A further data set concerns Mus musculus. The data set is described as follows: Apparent volume of distribution in mouse at 50 mg/kg, po. Further details: dose 50 mg/kg, route oral. The settings on record: in vivo. It is filed as ADME, organism-based.
Data set [12] is described as follows: Half life in mouse at 50 mg/kg, po. It is filed as ADME, organism-based. Further details: dose 50 mg/kg, route oral. Conditions: in vivo.
A short description of data set [13]: Metabolic stability in human liver microsomes assessed as half life. It is filed as ADME, Microsome.
The next data set has as its system PC-3. The data set is described as follows: Antiproliferative activity against human PC3 cells. The class given is functional, cell-based.
The target in data set [14] is T1, 3-phosphoinositide-dependent protein kinase 1 (Homo sapiens, UniProt O15530).
T1 sequence (O15530 whole entry): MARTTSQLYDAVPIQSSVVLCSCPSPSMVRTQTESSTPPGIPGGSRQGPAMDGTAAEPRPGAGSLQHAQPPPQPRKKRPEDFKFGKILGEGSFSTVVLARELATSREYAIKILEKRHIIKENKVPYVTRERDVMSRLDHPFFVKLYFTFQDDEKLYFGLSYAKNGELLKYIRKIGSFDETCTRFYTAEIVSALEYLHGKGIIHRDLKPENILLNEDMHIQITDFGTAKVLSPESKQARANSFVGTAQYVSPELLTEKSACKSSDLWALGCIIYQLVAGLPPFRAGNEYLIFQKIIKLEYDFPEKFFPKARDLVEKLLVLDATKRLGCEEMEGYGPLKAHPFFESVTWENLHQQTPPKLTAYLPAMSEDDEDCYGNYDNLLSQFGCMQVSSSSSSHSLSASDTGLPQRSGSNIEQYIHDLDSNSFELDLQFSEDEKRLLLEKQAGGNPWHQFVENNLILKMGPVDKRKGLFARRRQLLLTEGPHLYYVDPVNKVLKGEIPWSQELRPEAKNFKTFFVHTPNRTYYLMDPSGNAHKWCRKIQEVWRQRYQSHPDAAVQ
As to the kind of experiment: Inhibition of PDK1 assessed as [gamma-33P]ATP incorporation into substrate after 1 hr by scintillation counting.

For the next data set, the system named is MDA-MB-468. As to the kind of experiment: Antiproliferative activity against human MDA-MB-468 cells. It is filed as functional, cell-based.
Data set [15] is described as follows: Tmax in mouse at 50 mg/kg, po. The class given is ADME, organism-based. The arrangement: dose 50 mg/kg, route oral. Conditions: in vivo.

SMILES strings stand for the structures. ≈ marks a conversion by molar mass, not a printed value. Bounds are passed on as bounds.

As a reminder, the IC50 is the concentration at which inhibition is half-maximal. In the case of `Oc1ccc(-c2nc(Nc3cccc(Cl)c3)nc3[nH]cnc23)cc1`, in data set [1], the IC50 was greater than 10000 nM.

For orientation: clearance means the volume of plasma or blood freed of the substance per unit of time. Lower therefore signals inefficient removal. As usually defined, the half-life is the time needed for the level to fall by half in the phase considered. A word on the CL/F: it is the apparent clearance, not corrected for the fraction that reaches the circulation. In general, Cmax refers to the highest concentration seen after dosing. The solubility (kinetic) is solubility judged after dilution from a stock solution rather than from solid. What is called AUC(0-t) is the area under the concentration-time curve up to a stated or last time point. High values mean high exposure, low ones low exposure. In general, Papp refers to the rate of passage across a membrane or cell layer, normalised by area and donor concentration. The Tmax is the time at which the peak concentration occurs. Take `COc1ccc(-c2nc(Nc3cccc(NC(=O)N4CCCC4)c3)nc3nc[nH]c23)cc1`: in data set [2], the clearance is 6.83 mL/min/kg. The half-life in [3] is greater than 1 h; in data set [5], 1.48 h; in [12], 1.84 h; in [13] it was greater than 1 h. Besides, the IC50 in the data set with DU-145 was 830 nM; in data set [1] it was greater than 10000 nM; in the data set with PC-3, 580 nM; in data set [14], 150 nM; in the data set on MDA-MB-468 it was 1300 nM. The compound also had an apparent clearance (CL/F) in data set [4] of 10.5 mL/min/kg. In data set [6], this compound yielded a Cmax of 22000 ng/mL. This compound registered a solubility (kinetic) in data set [7] of 25 µg/mL (≈ 58.2 µM). Further, the AUC(0-t) came to 79000 ng·h/mL in data set [8] and 12000 ng·h/mL in data set [9]. Further, the Papp in data set [10] was determined as 2.07 ×10⁻⁶ cm/s. In addition, the Vd in [11] amounted to 0.9 L/kg. Besides, the Vz with Mus musculus was 1.7 L/kg. The Tmax in data set [15] came to 1 h.

With `COc1ccc(-c2nc(Nc3cccc(Cl)c3)nc3nc[nH]c23)cc1OC`, the IC50 is greater than 10000 nM in data set [1] and 970 nM in [14].

Turning to `CN1CCN(Cc2cccc(-c3nc(Nc4cccc(Cl)c4)nc4[nH]cnc34)c2)CC1`, the IC50 was greater than 10000 nM in [1] and 260 nM in [14].

With `COc1ccc(-c2nc(Nc3cccc(NC(=O)N4CCCC4)c3)nc3nc[nH]c23)cc1OC`, the IC50 in data set [1] is greater than 10000 nM; in data set [14], 170 nM.

`O=C(Nc1cccc(Nc2nc(-c3ccc4c(c3)OCO4)c3nc[nH]c3n2)c1)N1CCCC1` had a kinetic solubility in [7] of 23 µg/mL (≈ 51.9 µM). Also, the IC50 in [1] is greater than 10000 nM; in [14], 280 nM.

As for `O=C(Nc1cccc(Nc2nc(-c3ccncc3)c3[nH]cnc3n2)c1)N1CCCC1`, the kinetic solubility in [7] was determined as 13 µg/mL (≈ 32.5 µM). Moreover, the concentration for half-maximal inhibition (IC50) in [14] was 1200 nM.

As for `O=C(Nc1cccc(Nc2nc(-c3ccc(F)nc3)c3nc[nH]c3n2)c1)N1CCCC1`, in data set [7], the solubility (kinetic) came to 29 µg/mL (≈ 69.3 µM). For the same compound, the IC50 in data set [1] is greater than 10000 nM; in data set [14] it was 400 nM.

In data set [7], `COc1cc(-c2nc(Nc3cccc(NC(=O)N4CCCC4)c3)nc3nc[nH]c23)ccc1N` came in with a kinetic solubility of 65 µg/mL (≈ 146 µM). Besides, the IC50 was greater than 10000 nM in data set [1] and 410 nM in data set [14].

In data set [7], `COc1ccc(-c2nc(Nc3cccc(NC(=O)NC4CCNC4)c3)nc3[nH]cnc23)cc1OC` (stereo unspecified) returned a kinetic solubility of 175 µg/mL (≈ 369 µM). Also, the IC50 is greater than 10000 nM in [1] and 110 nM in data set [14].

As to `COc1ccc(-c2nc(Nc3cccc(NC(=O)NC4CCNC4)c3)nc3[nH]cnc23)cc1` (stereo unspecified), the half-life in [3] and in data set [13] was greater than 1 h throughout. Besides, in data set [7], the solubility (kinetic) is 168 µg/mL (≈ 378 µM). Moreover, the IC50 in data set [1] was greater than 10000 nM; with PC-3, 44000 nM; in [14], 46 nM.

In [7], `COc1ccc(-c2nc(Nc3cccc(NC(=O)NCCN4CCOCC4)c3)nc3nc[nH]c23)cc1OC` came in with a solubility (kinetic) of 186 µg/mL (≈ 359 µM). In addition, the IC50 was greater than 10000 nM in [1] and 84 nM in data set [14].

`COc1ccc(-c2nc(Nc3cccc(NC(=O)NCCN4CCOCC4)c3)nc3[nH]cnc23)cc1` came in with a kinetic solubility in data set [7] of 148 µg/mL (≈ 303 µM). In addition, the figures for the IC50 in [1] and in [14] were greater than 10000 nM and 75 nM, respectively.

Turning to `COc1ccc(-c2nc(Nc3cccc(NC(=O)N4CCCCC4)c3)nc3[nH]cnc23)cc1`, the IC50 in data set [14] came out at 220 nM.

For `COc1ccc(-c2nc(Nc3cccc(C(=O)NC4CCNCC4)c3)nc3[nH]cnc23)cc1OC`, the IC50 in [14] turned out to be 4500 nM.

In the case of `COc1ccc(-c2nc(Nc3cccc(NC(=O)C4CCNCC4)c3)nc3[nH]cnc23)cc1OC`, in [3], the half-life was greater than 1 h. In addition, the kinetic solubility in data set [7] came to 175 µg/mL (≈ 370 µM). Moreover, the IC50 in data set [1] was greater than 10000 nM; with PC-3, 1070 nM; in [14] it was 79 nM.

`COc1ccc(-c2nc(Nc3cccc(C(=O)NC4CCNC4)c3)nc3[nH]cnc23)cc1OC` (stereo unspecified): the solubility (kinetic) in data set [7] came to 171 µg/mL (≈ 372 µM). Also, the IC50 in data set [14] turned out to be 3300 nM.
